Assay results taken from ChEMBL document CHEMBL2040734, “Benzothiazoles: search for anticancer agents” (2012).

What was measured:
Type in all cases: functional
NCI-H460 [1] = test: Cytotoxicity against human NCI-H460 cells assessed as cell growth at 10 '-5 M after 48 hrs by sulforhodamine B assay; settings: NCI-H460, 48 h, read-out: Activity
PC-3 = test: Cytotoxicity against human PC3 cells assessed as cell growth at 10 '-5 M after 48 hrs by sulforhodamine B assay; settings: PC-3, 48 h, read-out: Activity
SF-268 [2] = test: Cytotoxicity against human SF268 cells assessed as cell growth at 0.1 uM after 48 hrs by sulforhodamine B assay; settings: SF-268, 48 h, read-out: Activity
UACC-257 [3] = test: Cytotoxicity against human UACC257 cells assessed as cell growth at 100 uM after 48 hrs by sulforhodamine B assay; settings: UACC-257, 48 h, read-out: Activity
SNB-75 = test: Cytotoxicity against human SNB75 cells assessed as cell growth at 10 '-5 M after 48 hrs by sulforhodamine B assay; settings: SNB-75, 48 h, read-out: Activity
786-0 [4] = test: Cytotoxicity against human 786-0 cells assessed as cell growth at 10 uM after 48 hrs by sulforhodamine B assay; settings: 786-0, 48 h, read-out: Activity
Method in brief: (§1)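 NCI-60 five-dose screen. Cells were grown in RPMI 1640 with 5% FBS and 2 mM L-glutamine and preincubated 24 h. Compound (DMSO stock) was tested at 0.01, 0.1, 1, 10 and 100 µM for 48 h at 37 °C. Cells were fixed in situ with cold TCA (final 10%) and stained with 0.4% SRB. A515 was read, and percent growth was calculated against time-zero and control plates.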

U-251 = test: Cytotoxicity against human U251 cells assessed as cell growth at 0.01 uM after 48 hrs by sulforhodamine B assay; settings: U-251, 48 h, read-out: Activity
OVCAR-5 = test: Cytotoxicity against human OVCAR5 cells assessed as cell growth at 0.01 uM after 48 hrs by sulforhodamine B assay; settings: OVCAR-5, 48 h, read-out: Activity
RPMI-8226 = test: Growth inhibition of human RPMI8226 cells after 48 hrs by sulforhodamine B assay; settings: RPMI-8226, 48 h; for CC50: read-out: LC50 (the source's name)
Method in brief: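 Leukemia suspension lines were grown in RPMI 1640 with 5% FBS and 2 mM L-glutamine and plated at 5000–40,000 cells/well with 24 h preincubation. They were treated at 0.01, 0.1, 1, 10 and 100 µM (DMSO stock) for 48 h at 37 °C. Settled cells were fixed with 80% TCA (16% final) and stained with 0.4% SRB in 1% acetic acid, then read at 515 nm. GI50 was calculated against time-zero and control wells.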

SW-620 = test: Cytotoxicity against human SW620 cells assessed as cell growth at 0.01 uM after 48 hrs by sulforhodamine B assay; settings: SW-620, 48 h, read-out: Activity
KM12 = test: Cytotoxicity against human KM12 cells assessed as cell growth at 10 '-5 M after 48 hrs by sulforhodamine B assay; settings: KM12, 48 h, read-out: Activity
SF-295 = test: Cytotoxicity against human SF295 cells assessed as cell growth at 0.01 uM after 48 hrs by sulforhodamine B assay; settings: SF-295, 48 h, read-out: Activity
NCI-H460 [5] = test: Cytotoxicity against human NCI-H460 cells assessed as cell growth at 0.01 uM after 48 hrs by sulforhodamine B assay; settings: NCI-H460, 48 h, read-out: Activity
T47D = test: Cytotoxicity against human T47D cells assessed as cell growth at 0.01 uM after 48 hrs by sulforhodamine B assay; settings: read-out: Activity
HCT-116 = test: Cytotoxicity against human HCT116 cells assessed as cell growth at 100 uM after 48 hrs by sulforhodamine B assay; settings: HCT-116, 48 h, read-out: Activity
Method in brief: (§2)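 Five-dose NCI panel run at 0.01, 0.1, 1, 10 and 100 µM. Cells were in RPMI 1640 with 5% FBS and 2 mM L-glutamine, seeded at 5000–40,000 cells/well and pre-incubated 24 h. Drug was diluted from a DMSO stock into medium with 50 µg/ml gentamicin. Exposure was 48 h at 37 °C, 5% CO2. Cells were fixed with cold TCA and stained with 0.4% SRB, read at 515 nm. Percent growth came from time-zero, control and test absorbances.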

MDA-MB-231 = test: Growth inhibition of human MDA-MB-231 cells after 48 hrs by sulforhodamine B assay; settings: MDA-MB-231, 48 h
Method in brief: (§3)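 Adherent NCI-60 lines were grown in RPMI 1640 with 5% FBS and 2 mM L-glutamine, plated at 5000–40,000 cells/well and preincubated 24 h. They were then exposed to five concentrations (0.01–100 µM, from a DMSO stock) for 48 h at 37 °C, 5% CO2. Cells were fixed with cold TCA (10% final, 60 min, 4 °C) and stained with 0.4% SRB. Dye was solubilized in 10 mM Tris base and A515 read. GI50 was derived from time-zero, control and treated absorbances.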

UACC-62 = test: Cytotoxicity against human UACC62 cells assessed as cell growth at 0.1 uM after 48 hrs by sulforhodamine B assay; settings: UACC-62, 48 h, read-out: Activity
LOX IMVI = test: Growth inhibition of human LOXIMVI cells after 48 hrs by sulforhodamine B assay; method in brief: as §3
DU-145 = test: Cytotoxicity against human DU145 cells assessed as cell growth at 100 uM after 48 hrs by sulforhodamine B assay; settings: DU-145, 48 h, read-out: Activity; method in brief: as §2
786-0 [6] = test: Cytotoxicity against human 786-0 cells assessed as cell growth at 100 uM after 48 hrs by sulforhodamine B assay; settings: 786-0, 48 h, read-out: Activity; method in brief: as §1
MOLT-4 = test: Cytotoxicity against human MOLT4 cells assessed as cell growth at 0.01 uM after 48 hrs by sulforhodamine B assay; settings: MOLT-4, 48 h, read-out: Activity
EKVX = test: Cytotoxicity against human EKVX cells assessed as cell growth at 0.01 uM after 48 hrs by sulforhodamine B assay; settings: read-out: Activity; method in brief: as §2
RXF 393 = test: Growth inhibition of human RXF393 cells after 48 hrs by sulforhodamine B assay; settings: RXF 393, 48 h; method in brief: as §3
M14 = test: Growth inhibition of human M14 cells after 48 hrs by sulforhodamine B assay; settings: M14, 48 h; method in brief: as §3
COLO 205 = test: Cytotoxicity against human COLO205 cells assessed as cell growth at 100 uM after 48 hrs by sulforhodamine B assay; settings: COLO 205, 48 h, read-out: Activity; method in brief: as §1
SK-MEL-28 = test: Cytotoxicity against human SK-MEL-28 cells assessed as cell growth at 1 uM after 48 hrs by sulforhodamine B assay; settings: SK-MEL-28, 48 h, read-out: Activity
SF-268 [7] = test: Cytotoxicity against human SF268 cells assessed as cell growth at 0.01 uM after 48 hrs by sulforhodamine B assay; settings: SF-268, 48 h, read-out: Activity
UACC-257 [8] = test: Cytotoxicity against human UACC257 cells assessed as cell growth at 1 uM after 48 hrs by sulforhodamine B assay; settings: UACC-257, 48 h, read-out: Activity

SMILES	growth at 10 µM (NCI-H460 [1]) [%]	growth at 10 µM (PC-3) [%]	growth at 0.1 µM (SF-268 [2]) [%]	growth at 100 µM (UACC-257 [3]) [%]	growth at 10 µM (SNB-75) [%]	growth at 10 µM (786-0 [4]) [%]	growth at 0.01 µM (U-251) [%]	growth at 0.01 µM (OVCAR-5) [%]	GI50 (RPMI-8226) [µM]	TGI (RPMI-8226) [µM]	CC50 (RPMI-8226) [µM]	growth at 0.01 µM (SW-620) [%]	growth at 10 µM (KM12) [%]	growth at 0.01 µM (SF-295) [%]	growth at 0.01 µM (NCI-H460 [5]) [%]	growth at 0.01 µM (T47D) [%]	growth at 100 µM (HCT-116) [%]	GI50 (MDA-MB-231) [µM]	LC50 (concentration killing 50% of cells) (MDA-MB-231) [µM]	TGI (MDA-MB-231) [µM]	also measured
Cc1ccc2nc(Nc3c(C)cccc3C)sc2c1	22.7	40.4	100	73	-15.5	56	97	93	> 100	> 100	> 100	97	11.1	91	102	94	49	0.528	> 100	59.8	growth at 0.1 µM (UACC-62): 85%; LC50 (LOX IMVI): > 100 µM; TGI (LOX IMVI): > 100 µM; growth at 100 µM (DU-145): 65%; growth at 100 µM (786-0 [6]): 60%; growth at 0.01 µM (MOLT-4): 104%; growth at 0.01 µM (EKVX): 93%; GI50 (RXF 393): 1.2 µM; TGI (RXF 393): > 100 µM; CC50 (RXF 393; read-out: LC50 (the source's name)): > 100 µM; LC50 (M14): > 100 µM; TGI (M14): > 100 µM; growth at 100 µM (COLO 205): 64%; growth at 1 µM (SK-MEL-28): 66%; growth at 0.01 µM (SF-268 [7]): 94%; growth at 1 µM (UACC-257 [8]): 83%
Clc1cccc(Cl)c1Nc1nc2cccc(Cl)c2s1	-57.9	4.1	97	-67	-26.9	-93	104	102	0.829	5.05	> 100	97	-68.5	93	102	95	-73	0.304	4.06	1.42	growth at 0.1 µM (UACC-62): 86%; GI50 (LOX IMVI): 1.09 µM; TGI (LOX IMVI): 2.51 µM; growth at 100 µM (DU-145): -85%; growth at 100 µM (786-0 [6]): -90%; growth at 0.01 µM (MOLT-4): 107%; growth at 0.01 µM (EKVX): 96%; GI50 (RXF 393): 0.676 µM; TGI (RXF 393): 2.41 µM; GI50 (M14): 1.46 µM; LC50 (M14): 7.44 µM; TGI (M14): 3.29 µM; growth at 100 µM (COLO 205): -52%; growth at 1 µM (SK-MEL-28): 77%; growth at 0.01 µM (SF-268 [7]): 98%; growth at 1 µM (UACC-257 [8]): 68%
